Screening results as filed in PubChem BioAssay.
Sampled rows, rich in hits. Any-hit rate of the full collection: about 4.6%.
CHO parental Ca: counter-screen for OX1R antagonists: effect in parental CHO cells; parental CHO-K1, ATP-induced calcium, Fluo-8 fluorescence; inhibition, % at 5.6 µM; 330,000 tested, 0.63% active; AID 463079;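 active means inhibition above that plate's mean sample inhibition plus 3 SD, cut at about 26% in these data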;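 further: 0% = ATP-challenged DMSO wells and 100% = DMSO wells without ATP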
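Assay system – parental CHO cells · Reagent – ATP stimulus · Detection – intracellular calcium via Fluo-8 no-wash fluorescent dye · Evaluation – percent inhibition of ATP-evoked calcium rise, normalized to controls · Controls – ATP wells versus no-ATP DMSO wells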
TAAR1 antag: human TAAR1 antagonism; CHO RD-HGA16 TAAR1, Fluo-8 calcium fluorescence, antagonist; inhibition, % at 3 µM; 360,000 tested, 1.5% active;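 active means inhibition above a per-plate cutoff, the mean inhibition of test compounds on that plate plus 3 SD, cut at about 49% in these data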;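 further: 0% = DMSO plus EC80 beta-PEA response and 100% = DMSO alone without agonist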
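Test system: CHO RD-HGA16 cells bearing hTAAR1 | Reagent: β-PEA, EC80 | Compound dosing: 3 µM, single point | Schedule: Dye loading 75 min at 37 °C, then 30 min room temperature | Signal: Calcium fluorescence with Fluo-8 | Evaluation: Percent inhibition of PEA-evoked calcium signal, max/basal emission ratio | Control set: DMSO-only wells and EC80 β-PEA-stimulated wells | Repeats: Singlicate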
OX1R antag-1: human HCRTR1 antagonism | O43613 | inhibition, % at 5 µM | CHO/OX1R cells, Fluo-8 calcium fluorescence, orexin A | 330,000 tested, 0.43% active | AID 434989;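 active means inhibition above its plate's threshold, mean inhibition of all tested compounds on the plate plus 3 SD, cut at about 37% in these data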;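 further: 0% = orexin A challenge wells and 100% = SB-334867-A antagonist wells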
Target sequence (O43613 whole entry, looked up): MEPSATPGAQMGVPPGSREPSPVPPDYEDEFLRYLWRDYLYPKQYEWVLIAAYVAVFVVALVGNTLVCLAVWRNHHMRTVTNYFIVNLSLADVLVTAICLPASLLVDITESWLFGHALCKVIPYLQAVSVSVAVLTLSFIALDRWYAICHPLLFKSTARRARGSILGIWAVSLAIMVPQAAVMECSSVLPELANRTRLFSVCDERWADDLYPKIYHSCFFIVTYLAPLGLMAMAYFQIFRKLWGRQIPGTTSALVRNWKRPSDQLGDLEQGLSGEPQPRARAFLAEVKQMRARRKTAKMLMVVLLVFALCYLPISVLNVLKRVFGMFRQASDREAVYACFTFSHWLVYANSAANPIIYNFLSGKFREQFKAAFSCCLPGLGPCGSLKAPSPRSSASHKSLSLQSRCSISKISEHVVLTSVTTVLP
GPR7 antag: antagonists of human GPR7 (neuropeptides B/W receptor 1) | P48145 | GPR7-expressing cells, fluorescence antagonist assay | inhibition, % at 4.4 µM | 290,000 tested, 1.1% active | AID 1861; in the data active means inhibition above about 16%, passing the limit was not always enough;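 further: cells stimulated with the agonist NPW; 0% = agonist with vehicle and 100% = vehicle without agonist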
Target sequence (P48145 whole entry, looked up): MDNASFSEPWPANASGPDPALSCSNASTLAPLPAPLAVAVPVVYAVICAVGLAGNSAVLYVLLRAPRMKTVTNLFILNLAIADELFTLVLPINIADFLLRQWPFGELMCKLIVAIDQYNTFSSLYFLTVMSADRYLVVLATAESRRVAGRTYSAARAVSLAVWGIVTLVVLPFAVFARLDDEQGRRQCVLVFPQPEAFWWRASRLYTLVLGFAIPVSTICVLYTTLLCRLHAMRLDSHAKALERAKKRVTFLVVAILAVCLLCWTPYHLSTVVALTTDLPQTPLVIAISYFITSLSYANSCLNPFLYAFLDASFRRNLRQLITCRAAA
TAAR1 ag: human TAAR1 agonism; CHO RD-HGA16 TAAR1, Fluo-8 calcium fluorescence; vehicle wells 0%, saturating PEA agonist 100%; 360,000 tested, 0.99% active; activation, % at 3 µM;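 active means activation above the mean activation of all test compounds in the run plus 3 SD, cut at about 38% in these data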
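Repeats: no replicates (n 1) | Material: CHO-derived RD-HGA16 cells with stable Gα16 and human TAAR1 | Technique: Kinetic Fluo-8 calcium fluorescence | Schedule: 17-24 h seeding, 75 min 37 °C dye, 30 min RT | Evaluation: % activation from peak over basal fluorescence ratio, DMSO-to-PEA scaled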
OX1R antag-2: blocks the human orexin 1 receptor; O43613; OX1R-expressing cells, FRET antagonist read-out; inhibition, % at 6.6 µM; 330,000 tested, 1.8% active; AID 485270; in the data active means inhibition mostly above about 38%, no sharp cut-off; inactive means mostly below about 40%;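 further: 0% = agonist challenge alone and 100% = reference antagonist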
OX1R HTRF confirm: confirmation of human orexin 1 receptor antagonists, HTRF format; shares compounds with OX1R antag-2; OX1R-expressing cells, HTRF antagonist assay; inhibition, % at 6.6 µM; 1,800 tested, 49% active; AID 492964; in the data active means inhibition above about 55%;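 further: CHO cells expressing OX1R stimulated with orexin A at about EC80; 0% = agonist challenge alone and 100% = reference antagonist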
CHO-K1 HTRF: counter-screen for OX1R antagonists: effect in parental CHO-K1 cells | shares compounds with OX1R antag-2 | HTRF counterscreen | inhibition, % at 6.6 µM | 1,800 tested, 48% active | AID 493232; in the data active means inhibition above about 17%;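 further: 0% = agonist challenge with vehicle and 100% = vehicle alone without agonist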
Active calls of the source: *; / = not tested or not shown; ! = a repeat was not active.

SMILES	CHO parental Ca	TAAR1 antag	OX1R antag-1	GPR7 antag	TAAR1 ag	OX1R antag-2	OX1R HTRF confirm	CHO-K1 HTRF
COc1ccc(NC(=O)CSc2nnnn2C)c([N+](=O)[O-])c1	-7.5	7.5	-15.8	-3.8	1.3	117.4*	24.6	46.1*
COC(=O)c1c(-c2ccc(S(C)(=O)=O)cc2)sc2cc(OC)ccc12	5.8	8.6	-0.6	/	12.9	8.0	/	/
O=C(N/N=C/c1ccc([N+](=O)[O-])o1)C1CC1	-10.8	-0.6	-4.8	3.3	3.2	126.9*	58.0*	75.0*
COc1ccc(/C=N/NC(=O)c2cc(C)on2)c2ccccc12	-28.9	19.0	-24.2	-13.6	9.4	86.7*	64.8*	11.1
CC[n+]1ccc(/C=C2\Sc3ccccc3N2CCCS(=O)(=O)[O-])c2ccccc21	7.8	16.1	11.3	-0.2	-0.2	96.6*	43.7	14.9
OCCCN=c1cc(-c2ccccc2)oc2ccc(Cl)cc12	-17.6	-7.9	-24.4	-4.7	1.7	96.2*	35.7	60.8*
O=C(N/N=C/c1cc([N+](=O)[O-])ccc1N1CCNCC1)c1ccc([N+](=O)[O-])cc1	-12.2	5.4	-8.0	6.3	5.3	77.7*	52.1	68.8*
Nc1nc2ccccc2n1/N=C/c1ccc([N+](=O)[O-])s1	-4.0	-11.4	-4.2	-1.8	30.9	78.1*	26.6	26.9*
COc1ccc(CNC(=O)C[C@H]2C[C@H](C(=O)N(C(C)C)C(C)C)[C@@]3(C)c4[nH]c5cc(-c6ccco6)ccc5c4CCN3C2=O)cc1OC	-14.5	-19.6	-29.9	/	-0.3	5.3	/	/
O=C(O)CC1CCC1CC(=O)O (stereo not drawn)	/	1.8	/	/	-0.1	/	/	/
CC1(C)CC(NC(=O)c2ccc(-c3ccc([N+](=O)[O-])cc3)o2)CC(C)(C)N1	-15.5	-24.1	-16.1	-8.1	0.7	34.8	/	/
CCC(=O)OCCNc1cc(SCCC(=O)OC)c2nonc2c1[N+](=O)[O-]	-1.7	-8.0	-20.3	-3.7	1.3	83.9*	59.1*	78.1*
COc1ccccc1N(C)S(=O)(=O)c1ccc(C)c(C(=O)NC(C)c2ccccn2)c1 (stereo not drawn)	-21.9	-2.3	-28.2	/	1.6	22.9	/	/
CCOC(=O)c1ccc2[nH]c(C)c(C)c2c1	-12.0	-11.7	23.8	-6.7	-1.3	92.9*	65.8*	10.2
CC(=O)Nc1ccc2oc(-c3ccccc3Br)nc2c1	-10.4	13.5	2.9	0.8	3.9	78.4*	42.4	0.2
CCOc1cc(/C=C2\SC(=S)N(NS(=O)(=O)c3ccccc3)C2=O)ccc1O	-0.8	20.5	-6.9	-10.2	8.2	29.2	/	/
CC(=O)c1sc(N/N=C/c2cccc([N+](=O)[O-])c2)nc1C	-10.9	-0.7	0.5	17.2	1.6	21.1	/	/
CCCCNc1ccc2c(c1)OC[C@H](Cc1ccccc1)NS2(=O)=O	/	2.4	/	/	-1.6	/	/	/
Cc1nnc(N/N=C/c2ccccc2O)n1N	-5.0	-19.1	-16.7	-10.7	32.7	160.1*	39.6	16.1
CN1CCN(C(=O)Nc2ccccc2)CC1	2.1	-24.0	-7.4	-7.2	2.5	91.5*	27.2	4.8
COC(=O)c1ccccc1COn1c(=O)c[n+]([O-])c2ccccc21	-14.0	-6.8	-23.9	-0.6	2.6	84.7*	31.1	29.4*
Cc1c(NC(=O)c2cccc(NC(=O)C(C)Oc3ccccc3)c2)c(=O)n(-c2ccccc2)n1C (stereo not drawn)	/	1.2	/	/	-0.2	/	/	/
Cc1ccccc1S(=O)(=O)Cc1ccc(C(=O)NC2CCC(C)CC2)o1 (stereo not drawn)	-6.1	-27.4	-18.6	-2.2	1.6	5.7	/	/
Cc1cccc(C)c1NC(=O)C(c1ccncc1)n1c(=O)c(-c2cc3ccccc3[nH]2)nc2ccccc21 (stereo not drawn)	/	30.0	/	/	3.7	/	/	/
CN(C)c1ccc(C(=O)OCC(=O)c2ccc[nH]2)cc1	-7.8	4.4	3.3	/	2.4	3.7	/	/
SMILES	CHO parental Ca	TAAR1 antag	OX1R antag-1	GPR7 antag	TAAR1 ag	OX1R antag-2	OX1R HTRF confirm	CHO-K1 HTRF
O=c1[nH]c2cc([N+](=O)[O-])c(NCCO)c([N+](=O)[O-])c2[nH]1	-7.3	4.2	-19.0	-13.2	5.3	124.2*	88.7*	95.7*
CCN(CC)c1ccc2nc3ccccc3[n+](CC)c2c1	-7.5	/	0.6	-16.5	/	149.4*	110.2*	157.1*
CC(C)CCNC(=O)C(c1ccc(O)cc1)N(Cc1ccco1)C(=O)CCC(=O)Nc1nccs1 (stereo not drawn)	-1.1	-10.6	1.0	-7.4	3.1	39.6	/	/
CC(=O)c1sc(N/N=C\c2c(O)ccc3ccccc23)nc1C	2.3	10.0	-2.1	/	8.2	85.2*	58.2*	7.1
COC(=O)[C@]12C[C@H](CC(=O)NCc3cccc(C(F)(F)F)c3)C(=O)N(CCC3=CCCCC3)C1=C[C@H](COCc1ccccc1)O[C@@H]2C	/	-21.0	/	/	-0.4	/	/	/
CC1(C)CC(N=c2cc(-c3ccccc3)oc3ccc(Cl)cc23)CC(C)(C)N1	/	6.4	/	-13.6	1.1	/	/	/
N#CC(=C=[N-])c1nc2ccccc2nc1-[n+]1ccccc1	-1.4	-2.2	7.1	-3.9	-0.5	98.0*	63.6*!	79.3*
COc1cc(CNCCSc2nnnn2C)cc(Br)c1OCc1ccccc1F	-11.8	2.9	-17.3	6.5	6.7	94.6*	16.2	9.5
Cc1nnc(NC(=O)CC(C)c2ccccc2)s1 (stereo not drawn)	-3.9	-13.3	-1.4	-3.7	4.6	18.9	/	/
Cc1nc(SCC(=O)Nc2nccs2)c(C#N)c(C)c1C	-14.0	-3.4	-0.6	/	1.6	1.5	/	/
Cc1nc2c(=O)[nH]c(=S)[nH]c2[nH]c1=O	/	-31.8	/	/	7.5	/	/	/
CCN1C(=O)/C(=C/c2cc(C)n(C)c2C)SC1=Nc1ccc(OC)cc1	-20.7	2.3	-46.1	1.5	8.0	126.8*	26.2	15.5
O=[N+]([O-])c1c(Cl)cc(Cl)cc1Cl	/	-1.3	/	/	0.4	/	/	/
O=c1c2c(-c3ccc([N+](=O)[O-])cc3)csc2nc2n1CCC2	-30.3	-4.0	-3.5	-4.7	0.1	94.9*	39.9	48.3*
CCCCNC(=O)C[C@H]1C[C@@]2(C(=O)OC)C(=C[C@H](C(C)(C)C)O[C@@H]2C)N(Cc2ccc3c(c2)OCO3)C1=O	/	0.1	/	/	-1.9	/	/	/
O=c1ccncn1C1OC(CO)C(O)C1O (stereo not drawn)	/	-4.0	/	/	0.8	/	/	/
CC(=O)Nc1ccc(S(=O)(=O)/N=C2\C(=O)c3ccccc3C([O-])=C2n2cc[n+](-c3ccccn3)c2)cc1	-4.5	-10.4	-10.0	-10.9	-0.6	143.8*	34.6	38.3*
CC(=O)OCCNc1cc(SC(C)C)c2nonc2c1[N+](=O)[O-]	-10.7	-20.4	-24.8	-14.3	0.8	104.0*	45.8	71.6*
CCN(CC)c1ccc(/C=N/NC(=O)c2ccoc2C)c(O)c1	-22.2	-7.5	4.4	1.9	5.0	84.5*	90.9*	14.3
O=C(N/N=C/c1ccccn1)c1ccc([N+](=O)[O-])cc1	-6.0	-0.6	-11.5	4.4	0.1	82.8*	45.7	42.3*
